Results of several laboratories.
Each line is one published result; the experiments were not run side by side.
Route: oral

Structure (SMILES)	test system	setting	Tmax [h]
COc1cc(N2CCC(N3CCN(C)CC3)CC2)ccc1Nc1ncnc(Nc2ccccc2S(=O)(=O)C(C)C)n1	human, plasma	325 mg, multiple doses, patients	3.75
CC(C)n1cc(C#N)c2cc(-n3cc(C(=O)O)cn3)ccc21	human, plasma	100 mg, single dose, fasted, healthy volunteers	3.5
CCc1nc2c(C)cc(N3CCN(CC(=O)N4CC(O)C4)CC3)cn2c1N(C)c1nc(-c2ccc(F)cc2)c(C#N)s1	human, plasma	600 mg, single dose, fasted, healthy volunteers	1.8
CC(C)(O)c1ccccc1-c1ccc2[nH]c(/C=C/c3ccc(C(F)(F)F)cc3)nc2c1	male human, plasma	225 mg, single dose, fasted	2.02
C[C@@H](Nc1cc(F)cc(F)c1)c1cc(C(=O)N(C)C)cc2c(=O)cc(N3CCOCC3)oc12	human, plasma	60 mg, single dose, patients	1.27
C=CC(=O)N(C)CCOc1c(N)ncnc1-c1cc(F)cc(NC(=O)c2ccc(C3CC3)cc2F)c1C	human, blood	60 mg, single dose, healthy volunteers	1.01
COc1ccc([C@@H]2CN(C(=O)[C@@H](O)CO)C[C@@]2(C)[C@@H](C)O)cc1OC1CN(c2ccc(C)cn2)C1	human, plasma	0.5 mg, single dose, healthy volunteers	1.5
NS(=O)(=O)NCCNc1nonc1C(=NO)Nc1ccc(F)c(Br)c1	human, plasma	700 mg, multiple doses, twice daily, steady state, patients	3
CS(=O)(=O)CCC#N	human, plasma	100 mg, multiple doses, once daily	1
C#C[C@]1(COP(=O)(O)OP(=O)(O)OP(=O)(O)O)O[C@@H](n2cnc3c(N)nc(F)nc32)C[C@@H]1O	human, plasma	30 mg, single dose	24
Cn1cc(-c2ccc(S(=O)(=O)[C@@H]3C[C@@H](C(=O)NC4(C#N)CC4)N(C(=O)C4(C(F)(F)F)CC4)C3)c(C(F)(F)F)c2)cn1	human, plasma	1 mg, single dose, fasted, healthy volunteers	4
CC(C)(Sc1ccncc1-c1ccc(C#N)c2ccccc12)C(=O)O	male human, plasma	20 mg, single dose, fed, healthy volunteers	1.25
CCc1nc(C(N)=O)c(Nc2ccc(N3CCC(N4CCN(C)CC4)CC3)c(OC)c2)nc1NC1CCOCC1	human, plasma	80 mg, multiple doses, patients	4.03
